Results reported in ChEMBL document CHEMBL3286335, “Synthesis of 2,3,6-trideoxy sugar triazole hybrids as potential new broad spectrum antimicrobial agents” (Eur J Med Chem, 2014).
In brackets after ≈: the same amount, converted by molar mass.

Assays:
[1] = system: Pseudomonas aeruginosa; assay: Antimicrobial activity against Pseudomonas aeruginosa ATCC BAA-427 after 24 hrs by microbroth dilution method; assay type: functional; details: ATCC BAA-427, 24 h
Outline: (§1)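 Broth microdilution per NCCLS guidelines. Bacteria in Mueller-Hinton broth; fungi in MOPS-buffered RPMI 1640. Test compounds at 50-0.36 µg/mL, standard drugs over 32-0.0018 µg/mL. Inoculum 1-5 × 10^3 cells/mL, 35 °C in a moist chamber. A492 read at 24 h for bacteria, 48 h for C. albicans, 72 h for A. fumigatus, C. neoformans and S. schenckii, 96 h for T. mentagrophytes. MIC taken as 90% growth inhibition relative to growth control.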

[2] = system: Staphylococcus aureus; assay: Antimicrobial activity against Staphylococcus aureus ATCC 25923 after 24 hrs by microbroth dilution method; assay type: functional; details: ATCC 25923, 24 h; outline: as §1
[3] = system: Candida albicans; assay: Ratio of miconazole MIC to compound MIC for Candida albicans after 48 hrs by microbroth dilution method; assay type: functional
[4] = system: L929; assay: Cytotoxicity against mouse L929 cells assessed as change in morphology at MIC after 24 hrs using Giemsa staining by phase contrast microscopy; assay type: cell-based; details: l929, 24 h
Outline: (§2)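 Mouse fibroblast L929 cells grown in DMEM with 10% FBS and antibiotic/antimycotic at 37 °C, 5% CO2. Medium switched to serum-free DMEM at 90% confluency, then compounds added (DMSO stocks) for 24 h. Cells fixed, stained with Giemsa for 30 min at 37 °C, washed with PBS, air dried and examined by phase-contrast microscopy.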

[5] = system: Sporothrix schenckii; assay: Antimicrobial activity against Sporothrix schenckii after 72 hrs by microbroth dilution method; assay type: functional; outline: as §1
[6] = system: Candida albicans; assay: Antimicrobial activity against Candida albicans after 48 hrs by microbroth dilution method; assay type: functional; outline: as §1
[7] = system: Aspergillus fumigatus; assay: Antimicrobial activity against Aspergillus fumigatus after 72 hrs by microbroth dilution method; assay type: functional; outline: as §1
[8] = system: Escherichia coli; assay: Antimicrobial activity against Escherichia coli ATCC 9637 after 24 hrs by microbroth dilution method; assay type: functional; details: ATCC 9637, 24 h; outline: as §1
[9] = system: L929; assay: Cytotoxicity against mouse L929 cells assessed as reduction in cell viability after 24 hrs by MTT assay; assay type: cell-based; details: l929, 24 h
Outline: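 L929 fibroblasts in DMEM with 10% FBS at 37 °C, 5% CO2. Seeded at 1×10^3 cells per well, switched to serum-free DMEM at 90% confluency. Compounds from 1 mg/mL DMSO stocks tested at nine twofold dilutions for 24 h. MTT readout: viability = (A570−A630) sample / (A570−A630) control × 100.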

[10] = system: Staphylococcus aureus; assay: Ratio of ampicillin MIC to compound MIC for Staphylococcus aureus ATCC 25923 after 24 hrs by microbroth dilution method; assay type: functional
[11] = system: L929; assay: Cytotoxicity against mouse L929 cells assessed as change in morphology at 50 ug/ml after 24 hrs using Giemsa staining by phase contrast microscopy; assay type: cell-based; details: l929, 24 h; outline: as §2
[12] = system: Staphylococcus aureus; assay: Antimicrobial activity against methicillin-resistant Staphylococcus aureus after 24 hrs by microbroth dilution method; assay type: functional
Outline: (§3)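 Microbroth dilution in Mueller Hinton broth, following NCCLS guidelines. Test compounds were run at 50-0.36 µg/mL against an initial inoculum of 1-5 × 10^3 cells/mL. Plates were incubated in a moist chamber at 35 °C, and absorbance at 492 nm was read after 24 h. MIC was taken as 90% growth inhibition relative to the growth control.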

[13] = system: Trichophyton mentagrophytes; assay: Antimicrobial activity against Trichophyton mentagrophytes after 96 hrs by microbroth dilution method; assay type: functional; outline: as §1
[14] = system: Klebsiella pneumoniae; assay: Antimicrobial activity against Klebsiella pneumoniae ATCC 27736 after 24 hrs by microbroth dilution method; assay type: functional; details: ATCC 27736, 24 h; outline: as §1
[15] = system: Cryptococcus neoformans; assay: Antimicrobial activity against Cryptococcus neoformans after 72 hrs by microbroth dilution method; assay type: functional; outline: as §1
[16] = system: Staphylococcus aureus; assay: Ratio of vancomycin MIC to compound MIC for Staphylococcus aureus ATCC 25923 after 24 hrs by microbroth dilution method; assay type: functional
[17] = system: Staphylococcus aureus; assay: Antimicrobial activity against vancomycin-resistant Staphylococcus aureus after 24 hrs by microbroth dilution method; assay type: functional; outline: as §3
[18] = system: Aspergillus fumigatus; assay: Ratio of miconazole MIC to compound MIC for Aspergillus fumigatus after 72 hrs by microbroth dilution method; assay type: functional
[19] = system: Klebsiella pneumoniae; assay: Ratio of ampicillin MIC to compound MIC for Klebsiella pneumoniae ATCC 27736 after 24 hrs by microbroth dilution method; assay type: functional
[20] = system: Aspergillus fumigatus; assay: Ratio of clotrimazole MIC to compound MIC for Aspergillus fumigatus after 72 hrs by microbroth dilution method; assay type: functional
[21] = system: Klebsiella pneumoniae; assay: Ratio of gentamycin MIC to compound MIC for Klebsiella pneumoniae ATCC 27736 after 24 hrs by microbroth dilution method; assay type: functional
[22] = system: Klebsiella pneumoniae; assay: Ratio of vancomycin MIC to compound MIC for Klebsiella pneumoniae ATCC 27736 after 24 hrs by microbroth dilution method; assay type: functional
[23] = system: Klebsiella pneumoniae; assay: Ratio of methicillin MIC to compound MIC for Klebsiella pneumoniae ATCC 27736 after 24 hrs by microbroth dilution method; assay type: functional
[24] = system: Trichophyton mentagrophytes; assay: Ratio of fluconazole MIC to compound MIC for Trichophyton mentagrophytes after 96 hrs by microbroth dilution method; assay type: functional
[25] = system: Trichophyton mentagrophytes; assay: Ratio of miconazole MIC to compound MIC for Trichophyton mentagrophytes after 96 hrs by microbroth dilution method; assay type: functional

CC(C)CCO[C@@H]1C=CC(=O)[C@@H](Cn2cc(-c3ccc(F)cc3)nn2)O1
MIC [1]: > 50 µg/mL | MIC [2]: 0.78 µg/mL (≈ 2.17 µM) | Ratio [3]: 4 | Activity [4]: Non-toxic | MIC [5]: 6.25 µg/mL (≈ 17.4 µM) | MIC [6]: 6.25 µg/mL (≈ 17.4 µM) | MIC [7]: 50 µg/mL (≈ 139 µM) | MIC [8]: > 50 µg/mL | Activity [9]: Dose-dependent effect | Ratio [10]: 16 | Activity [11]: Toxic | MIC [12]: 3.12 µg/mL (≈ 8.68 µM) | MIC [13]: 1.56 µg/mL (≈ 4.34 µM) | MIC [14]: > 50 µg/mL | MIC [15]: 50 µg/mL (≈ 139 µM) | Ratio [16]: 16 | MIC [17]: 3.12 µg/mL (≈ 8.68 µM)

CC(C)CCO[C@@H]1C=CC(=O)[C@@H](Cn2cc(COCC34CC5CC(CC(C5)C3)C4)nn2)O1
MIC [1]: 50 µg/mL (≈ 113 µM) | MIC [2]: 1.56 µg/mL (≈ 3.52 µM) | Activity [4]: Non-toxic | Ratio [18]: 8 | MIC [5]: 50 µg/mL (≈ 113 µM) | MIC [6]: > 50 µg/mL | MIC [7]: 1.56 µg/mL (≈ 3.52 µM) | MIC [8]: 50 µg/mL (≈ 113 µM) | Activity [9]: Dose-dependent effect | Ratio [19]: 16 | Activity [11]: Toxic | MIC [12]: 3.12 µg/mL (≈ 7.03 µM) | Ratio [20]: 5 | Ratio [21]: 2 | MIC [13]: 1.56 µg/mL (≈ 3.52 µM) | MIC [14]: 0.78 µg/mL (≈ 1.76 µM) | MIC [15]: 50 µg/mL (≈ 113 µM) | Ratio [22]: 16 | Ratio [23]: 8 | MIC [17]: 3.12 µg/mL (≈ 7.03 µM)

CCCCCCCCc1cn(C[C@H]2O[C@H](OCCCC)C=CC2=O)nn1
MIC [1]: > 50 µg/mL | MIC [2]: 6.25 µg/mL (≈ 17.2 µM) | Ratio [3]: 4 | MIC [5]: 25 µg/mL (≈ 68.8 µM) | MIC [6]: 6.25 µg/mL (≈ 17.2 µM) | MIC [7]: > 50 µg/mL | MIC [8]: > 50 µg/mL | MIC [12]: > 50 µg/mL | MIC [13]: 6.25 µg/mL (≈ 17.2 µM) | MIC [14]: > 50 µg/mL | MIC [15]: 25 µg/mL (≈ 68.8 µM) | MIC [17]: > 50 µg/mL

CCCCCCCCc1cnnn1C[C@H]1O[C@H](OCCC(C)C)C=CC1=O
MIC [1]: > 50 µg/mL | MIC [2]: 0.78 µg/mL (≈ 2.07 µM) | Activity [4]: Non-toxic | MIC [5]: 6.25 µg/mL (≈ 16.6 µM) | MIC [6]: 50 µg/mL (≈ 132 µM) | MIC [7]: > 50 µg/mL | MIC [8]: > 50 µg/mL | Activity [9]: Dose-dependent effect | Ratio [10]: 16 | Activity [11]: Toxic | MIC [12]: 12.5 µg/mL (≈ 33.1 µM) | MIC [13]: 25 µg/mL (≈ 66.2 µM) | MIC [14]: 50 µg/mL (≈ 132 µM) | MIC [15]: 25 µg/mL (≈ 66.2 µM) | Ratio [16]: 16 | MIC [17]: 12.5 µg/mL (≈ 33.1 µM)

CCCCCCCCc1cn(C[C@H]2O[C@H](OCCC(C)C)C=CC2=O)nn1
MIC [1]: > 50 µg/mL | MIC [2]: 0.78 µg/mL (≈ 2.07 µM) | Activity [4]: Non-toxic | MIC [5]: 50 µg/mL (≈ 132 µM) | MIC [6]: > 50 µg/mL | MIC [7]: > 50 µg/mL | MIC [8]: > 50 µg/mL | Activity [9]: Dose-dependent effect | Ratio [10]: 16 | Ratio [19]: 16 | Activity [11]: Toxic | MIC [12]: 3.12 µg/mL (≈ 8.26 µM) | Ratio [21]: 2 | MIC [13]: 3.12 µg/mL (≈ 8.26 µM) | MIC [14]: 0.78 µg/mL (≈ 2.07 µM) | MIC [15]: > 50 µg/mL | Ratio [22]: 16 | Ratio [16]: 16 | Ratio [23]: 8 | MIC [17]: 3.12 µg/mL (≈ 8.26 µM)

CC(C)CCO[C@@H]1C=CC(=O)[C@@H](Cn2cc(C=O)nn2)O1
MIC [1]: 50 µg/mL (≈ 170 µM) | MIC [2]: 50 µg/mL (≈ 170 µM) | Activity [4]: Non-toxic | MIC [5]: 25 µg/mL (≈ 85.2 µM) | MIC [6]: > 50 µg/mL | MIC [7]: 25 µg/mL (≈ 85.2 µM) | MIC [8]: 50 µg/mL (≈ 170 µM) | Activity [9]: Dose-dependent effect | Activity [11]: Toxic | MIC [12]: > 50 µg/mL | MIC [13]: 3.12 µg/mL (≈ 10.6 µM) | MIC [14]: 50 µg/mL (≈ 170 µM) | MIC [15]: 50 µg/mL (≈ 170 µM) | MIC [17]: > 50 µg/mL

CC(C)CCO[C@@H]1C=CC(=O)[C@@H](Cn2cc(C(C)(C)C)nn2)O1
MIC [1]: > 50 µg/mL | MIC [2]: 1.56 µg/mL (≈ 4.85 µM) | Activity [4]: Non-toxic | MIC [5]: 12.5 µg/mL (≈ 38.9 µM) | MIC [6]: 25 µg/mL (≈ 77.8 µM) | MIC [7]: > 50 µg/mL | MIC [8]: > 50 µg/mL | Activity [9]: Dose-dependent effect | Activity [11]: Toxic | MIC [12]: 12.5 µg/mL (≈ 38.9 µM) | MIC [13]: > 50 µg/mL | MIC [14]: > 50 µg/mL | MIC [15]: 25 µg/mL (≈ 77.8 µM) | MIC [17]: 12.5 µg/mL (≈ 38.9 µM)

CCCCO[C@@H]1C=CC(=O)[C@@H](Cn2cc(CCCCl)nn2)O1
MIC [1]: > 50 µg/mL | MIC [2]: 12.5 µg/mL (≈ 38.1 µM) | Activity [4]: Non-toxic | MIC [5]: 3.12 µg/mL (≈ 9.52 µM) | MIC [6]: 25 µg/mL (≈ 76.3 µM) | MIC [7]: > 50 µg/mL | MIC [8]: > 50 µg/mL | Activity [9]: Dose-dependent effect | Activity [11]: Toxic | Ratio [24]: 40 | MIC [12]: > 50 µg/mL | Ratio [25]: 2 | MIC [13]: 0.39 µg/mL (≈ 1.19 µM) | MIC [14]: > 50 µg/mL | MIC [15]: 50 µg/mL (≈ 153 µM) | MIC [17]: > 50 µg/mL
